Compound activity deposited in PubChem BioAssay by several laboratories.
TDP2 inh: human TDP2 enzyme inhibitors, primary screen, biochemical, epi absorbance, recombinant enzyme | T5PNP hydrolysis, p-nitrophenol absorbance 415 nm | inhibition, % at 12.8 µM | 370,000 compounds, 0.34% hits | AID 720702, 2013;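 active = inhibition above the mean of all tested compounds plus 3 SD, set per campaign, cut at about 25% in these data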
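Read-out basis: percent inhibition. System: recombinant human TDP2. Buffer or medium: Mg2+-containing Tris-HCl buffer, pH 7.5. Repeats: single replicate. Timing: reaction 2 h, 37 °C. Benchmarks: high control without enzyme, low control DMSO plus TDP2. Probe or stimulus: 5 mM T5PNP. Doses: 12.8 µM only. Measured by: epi absorbance of p-nitrophenol freed from T5PNP by hydrolysis.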
SIAE inh: human SIAE inhibitors, primary screen, biochemical, fluorescence polarization, FP-Rh probe, 1536-well HTS; Sialate O-acetylesterase (Homo sapiens), Q9HAT2; SIAE FP-Rh probe binding; inhibition, % at 9.66 µM; 370,000 compounds, 0.69% hits; AID 1053197, 2014;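 active = inhibition above a cutoff: mean of compounds within the control limits plus 3 SD of those, cut at about 17% in these data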
Target sequence (Q9HAT2 whole entry, looked up): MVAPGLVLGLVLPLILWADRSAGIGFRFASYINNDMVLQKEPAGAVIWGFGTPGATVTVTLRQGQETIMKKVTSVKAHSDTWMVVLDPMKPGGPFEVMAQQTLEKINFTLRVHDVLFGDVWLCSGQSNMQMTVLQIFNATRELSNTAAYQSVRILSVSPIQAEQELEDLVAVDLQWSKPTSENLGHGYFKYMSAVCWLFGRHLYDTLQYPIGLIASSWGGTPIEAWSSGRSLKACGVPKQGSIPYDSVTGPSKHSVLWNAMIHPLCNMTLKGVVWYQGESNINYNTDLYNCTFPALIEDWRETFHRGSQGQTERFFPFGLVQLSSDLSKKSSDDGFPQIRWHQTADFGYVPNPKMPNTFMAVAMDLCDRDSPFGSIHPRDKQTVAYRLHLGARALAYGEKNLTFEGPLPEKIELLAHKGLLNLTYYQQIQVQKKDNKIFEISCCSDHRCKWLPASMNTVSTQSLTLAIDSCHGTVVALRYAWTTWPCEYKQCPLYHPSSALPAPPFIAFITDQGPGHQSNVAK
PAD4 FP inh: human PAD4 inhibitors, primary screen, biochemical, fluorescence polarization, 1536-well format; AID 485272, 2010; Protein-arginine deiminase type-4 (Homo sapiens), Q9UM07; 330,000 compounds, 0.41% hits; recombinant PAD4, RCA probe fluorescence polarization; inhibition, % at 6.36 µM;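 active = percent inhibition above a cutoff equal to the mean of all tested compounds plus 3 SD, cut at about 15% in these data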
TCR-CD3 inh: inhibitors of human TCR-CD3 interaction, primary screen, biochemical, fluorescence, TAMRA-labeled TCR probe; T-cell receptor (TCR); inhibition, % at 9.4 µM; 360,000 compounds, 0.37% hits; in the data active = inhibition above about 19%;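 also: recombinant mutant TCR 2C K166C tagged with TAMRA read by polarization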
GSTO1 counter: inhibitors of recombinant GSTO1, primary screen, counter-screen for RBBP9 inhibitor project, biochemical, fluorescence polarization; activity-based probe fluorescence polarization; inhibition, % at 5.96 µM; 300,000 compounds, 1.1% hits;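 active = inhibition above the campaign mean inhibition plus 3 SD, cut at about 35% in these data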
Apaf-1 inh: inhibitors of human Apaf-1 apoptosome, primary screen, biochemical, DEVD-Rh110 fluorescence, uHTS; inhibition, % at 20 µM; AID 489030, 2010; 330,000 compounds, 0.71% hits; Apoptotic protease-activating factor 1 (Homo sapiens), O14727; reconstituted apoptosome caspase-3 activity; active = inhibition of at least 40% at 20 µM
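Assay system: Apoptosome proteins | Medium: pH 7.5 Hepes buffer with CHAPS, BSA, DTT | Also added: Cytochrome c and DEVD-Rh110 substrate | Times: 30 min plus 50 min, RT | Detection: Rhodamine 110 fluorescence at Ex 480/Em 540 nm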
A number is an active result; . = inactive; / = no result given. An excerpt weighted towards active compounds, which were near 2.4% of everything screened.

SMILES | TDP2 inh | SIAE inh | PAD4 FP inh | TCR-CD3 inh | GSTO1 counter | Apaf-1 inh
COc1ccc(-c2[nH]n(-c3ccc([N+](=O)[O-])cc3)c(=O)c2C=NCc2ccc(F)cc2)cc1 | . | . | . | . | . | .
Oc1ccc(O)cc1 | / | / | . | / | 55.9 | /
Cc1[nH]n(-c2ccccc2)c(=O)c1C(=O)c1ccc([N+](=O)[O-])cc1 | . | . | . | . | . | .
CN(C)c1ccc(CCc2ccc(N)cc2)cc1 | . | . | . | . | . | .
Cn1c(=O)c2c(nc(CCc3ccccc3)n2C)n(C)c1=O | . | . | / | . | / | /
O=[N+]([O-])c1cc(/C=N\Nc2nc(-c3ccccc3)cs2)ccc1O | . | . | . | . | 63.0 | .
CCc1cc(Cn2nc(-c3ccccc3)cc2C(=O)NCC2CC2)on1 | . | . | . | . | . | .
C/C(CCN1CCc2nc(-c3ccccc3)c(-c3ccccc3)cc2C1)=N\OC[C@@H](C)[C@H](OCc1ccccc1)C(C)C | / | / | . | / | . | 46.7
Cc1ccc(NC(=O)CSc2nnc(-c3ccco3)c(-c3ccco3)n2)cc1 | . | . | . | . | 37.3 | .
O=C(NCCN1CCCC1)c1ccccc1Cl | . | . | . | . | . | .
O=C1CCc2cc(S(=O)(=O)Nc3ccccc3F)ccc2N1 | . | . | . | . | / | .
CCCCCCCCCCn1c2c(c(=N)c3c1CCC3)CCC2 | . | . | . | . | . | 73.9
Cc1cc(C)nc(SCNC(=O)c2ccc(F)cc2)n1 | . | . | . | . | 36.5 | .
Cc1nc2c(-c3ccccc3)c(C)nn2c(C)c1CCC(=O)NCc1ccco1 | . | . | . | . | . | .
CC(C)c1ccc(NS(=O)(=O)c2ccc(-n3cccn3)cc2)cc1 | . | . | . | . | 35.3 | .
COc1ccc(-n2c(=O)c3c4c(sc3n(CC(=O)Nc3cc(C)[nH]n3)c2=O)CCC4)c(OC)c1 | . | . | . | . | . | .
COc1ccc(NC(=O)Nc2c(O)ccc3ccccc23)cc1 | . | . | . | . | 37.2 | .
Cc1ccccc1NC(=O)CC(=O)c1ccccc1 | . | . | . | . | . | .
CCOc1cc(C(c2c(C)[nH][nH]c2=O)c2c(C)[nH][nH]c2=O)ccc1O | . | . | . | . | 46.0 | .
COc1cc2c3c(c1)/C(=C1/SC(NC(C)=O)=NC1=O)C(=O)N3C(C)(C)C=C2C | . | 24.9 | . | . | . | .
CCOc1ccc(CCNC(=O)C(O)c2ccccc2)cc1 (stereo not drawn) | . | . | . | . | . | .
O=C(NC1CCCCC1)C(c1ccc(O)c(O)c1)N(C(=O)Cn1nnc2ccccc21)c1cccc(O)c1 (stereo not drawn) | . | . | . | . | 36.3 | .
CCOc1ccccc1NC(=O)c1nc[nH]c1C(=O)Nc1ccccc1OCC | / | / | . | / | . | .
O=C(COC(=O)c1ccc(F)cc1Cl)NC(=O)NC1CCCC1 | . | . | . | . | / | .
Cc1nnc(NC(=O)CSc2ccc([N+](=O)[O-])cn2)s1 | . | . | . | . | 37.3 | .
SMILES | TDP2 inh | SIAE inh | PAD4 FP inh | TCR-CD3 inh | GSTO1 counter | Apaf-1 inh
CCOc1ccccc1N1C(=O)CC(Nc2ccc(N3CCOCC3)cc2)C1=O (stereo not drawn) | . | . | 18.6 | . | . | .
O=C(O)CCc1nn2cc(-c3ccccc3)nc2[nH]c1=O | . | . | . | . | . | .
Cc1nn2cc(-c3ccccc3)nc2[nH]c1=O | . | 22.2 | . | . | . | .
CCN1CCN(c2cc(C(C)C)nc3c(-c4ccccc4)c(C)nn23)CC1 | . | 18.5 | . | . | . | .
O=c1oc2c(O)c(O)cc3c(=O)oc4c(O)c(O)cc1c4c23 | / | / | . | / | 70.4 | /
CSc1nnc(-c2ccco2)c(-c2ccco2)n1 | . | . | . | . | 36.2 | .
CCCc1cc(NC(=O)CCl)n(-c2ccccc2)n1 | . | . | . | . | 100.9 | .
Cc1ccc(C(=O)NC(=S)NNC(=O)CC#N)cc1 | . | . | . | . | 35.3 | .
COc1ccc(/C=C2/Sc3ccc(C(=O)NCCN4CCCCCC4)cc3NC2=O)cc1 | . | . | . | . | . | 49.0
CCO/C=C1\SC(=S)N(c2ccc(Cl)cc2)C1=O | . | . | . | . | . | .
N#Cc1c(NC(=O)c2ccco2)sc2c1CCC2 | . | . | . | . | 36.3 | .
Cc1nc([N+](=O)[O-])c(N2CCOCC2)n1Cc1ccccc1 | . | . | . | . | . | .
CCN1CCc2c(sc(NC(=O)C3COc4ccccc4O3)c2C(N)=O)C1 (stereo not drawn) | . | . | . | . | . | .
Cc1ccc(S(=O)(=O)NNc2nc3ccccc3nc2C(F)(F)F)cc1 | . | . | . | . | . | .
COc1ccccc1/C=N/NC(=O)c1ccccc1NS(=O)(=O)c1ccc(C)cc1 | . | . | . | . | . | .
Nc1nonc1N/N=C\c1ccccc1 | . | . | . | . | . | .
COc1ccc2c(c1)CC/C(=C/c1ccco1)C2=O | . | . | . | . | . | .
O=C(Nc1cccs1)Nc1ccc(Br)cc1F | . | 20.1 | . | . | . | .
Cc1ccc(Cn2ccsc2=NC(=O)CCl)cc1 | . | . | . | . | 83.8 | .
Brc1ccc(C=Nc2ccc(Nc3ccccc3)cc2)s1 | / | / | 24.3 | / | 37.1 | /
COc1ccccc1NC(=O)COn1nnc2ccc(S(=O)(=O)N3CCOCC3)cc21 | . | . | . | . | 35.7 | .
Cc1c(C(c2ccccc2O)c2c(C)n(C)n(-c3ccccc3)c2=O)c(=O)n(-c2ccccc2)n1C | . | . | . | . | . | .
Cc1ccc(NC(=O)/C(C#N)=N/Nc2ccc(C(=O)O)cc2)c(C)c1 | . | . | . | . | . | .
C=CCN1C=C2C(=O)C(C)(OC(=O)CC)C(=O)C=C2C=C1CCCC (stereo not drawn) | . | . | . | . | . | .
CCN(C(=O)COc1cc(=O)n(CC)c2ccccc12)c1cc(Cl)ccc1OC | . | 21.7 | . | . | . | .
CSc1ncnc2c1ncn2CCCN1CCN(c2ncccn2)CC1 | . | . | / | . | / | /
Cc1cc(C)nc(SCC(=O)Nc2ccc(S(=O)(=O)Nc3onc(C)c3C)cc2)n1 | . | . | . | . | . | .
CNc1ccc(Br)cc(C(=O)/C=C/c2ccc(Cl)cc2Cl)c1=O | . | . | . | . | 35.0 | .
